According to the EternaBench riboswitch data:

Test system: MS2 coat protein
Experiment: apparent Kd, MS2 coat protein; higher = weaker binding; RNA-MaP array; FMN 200 µM where present
How it was run: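 The apparent Kd is reported as the median of filtered per-cluster binding-curve fits. To get these curves, designs transcribed by stalled E. coli RNA polymerase on Illumina sequencing-chip clusters were titrated with SNAP-549-labelled MS2 coat protein from 0.7 or 1.5 nM, doubling to 3 µM. Titrations were run without and then with constant ligand in 100 mM Tris-HCl pH 7.5, 80 mM KCl, 4 mM MgCl2, BSA, DTT, yeast tRNA and Tween-20, and green signal was normalised to red-channel RNA signal and control-cluster median Fmax.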

[1] = ligand present: flavin mononucleotide, designed as: OFF switch for flavin mononucleotide
[2] = designed as: OFF switch for flavin mononucleotide, no ligand
[3] = designed as: ON switch for flavin mononucleotide, no ligand
[4] = ligand present: flavin mononucleotide, designed as: ON switch for flavin mononucleotide

| Sequence | apparent Kd [1] | apparent Kd [2] | apparent Kd [3] | apparent Kd [4] |
| --- | --- | --- | --- | --- |
| GUGUAGAUAGGAUAUGCUUUGAGCUUAUGAGAGUAUGCUCGACAUGAGGAUCACCCAUGUAGAAGGGUUUACAC | 0.0525 µM |  |  |  |
| AUUUUUUAUGUAGGAUAUGCUUGUGGUAAGAUAGCAGAAGGACAUGAGGAUCACCCAUGUUAAUGAUAGAGAUUUUAGGUUGGU | 0.0692 µM | 0.0426 µM |  |  |
| AGUAACAGAGGAUAUACUAUUUUAUGUGUUUAUUGUUUUGAACAUGAGGAUCACCCAUGUAGAAGGCUGAAUAA | 0.028 µM | 0.0244 µM |  |  |
| CAUACACAUGAGGAUCACCCAUGUGAGGAUAUGCGUACGUUGUCCGUAGGCGACGUGCGCAGAAGGCGCAAGGU | 0.081 µM | 0.0633 µM |  |  |
| ACACGGUAUGUAGGAUAUGCAUAGCAUUGCUAUGCAGAAGGACAUGAGGAUCACCCAUGUAUGUAUUCCAUACUAAUCCCGUGU | 0.00558 µM | 0.00549 µM |  |  |
| CCCACGAAAGUCGAACGAUGAUGGAGAAGGAGUAUAACAUGACAUGAGGAUCACCCAUGUGCCAACUAGGAUAUCCAUCAUGGG | 0.00855 µM | 0.00972 µM |  |  |
| CGUCUAUGCCAGAAGGCAUGUCAAAAGACAUGAGGAUCACCCAUGUAAAUGAGGAUAUGGCAUAGACGAAAAGUGCGAAAGCAC |  |  | 0.136 µM | 0.0136 µM |
| UUUUGACAUGAGGAUCACCCAUGUGAGGAUAUGAUGCGAUCGUCGAAAGACGAUAGCAUCAGAAGGCACAUAUG | 0.336 µM | 0.112 µM |  |  |
| GUGUACAGAGGAUAUACAUAAGCUAGGAAACUAGCAUCUUCACAUGAGGAUCACCCAUGUAGAAGGCUGUACAC | 0.0785 µM | 0.0198 µM |  |  |
| AAAAAACAUGAGGAUCACCCAUGUAAUAAAACGUCAGGAUAUUGAUUUUAUUAUUUAUUGCGAGAAGGGACAAAAA |  |  | 0.0372 µM | 0.0244 µM |
| UUGUUGUAUGUAGGAUAUGCAUAUUAUUAUUAUGCAGAAGGACAUGAGGAUCACCCAUGUAUAUUAUUAUUAUAUGUUAUAUAU | 0.0342 µM | 0.026 µM |  |  |
| GAAAAUACAUGAGGAUCACCCAUGUAGGAUAUCGCUAUUGUAAUCAUGUUACAUGAUUACAAUAGCGAGAAGGACGUGAGAAAG | 0.0223 µM | 0.0247 µM |  |  |
| AGCAUGUAAGGAUAUGCAACACAGCUUUCAAUCGCUGUGCCGCAGAAGGUACAUGAGGAUCACCCAUGUGCUCC | 0.0912 µM | 0.0854 µM |  |  |
| GGCUGUUUAGGAUAUACAUGAGGAUCACCCAUGUCGUUUAAUACAGACGGAUCCAACUGUAGAAGGAGAUGCCG | 0.0797 µM | 0.102 µM |  |  |
| AUUUAGAGAGGAUAUAUAAAGUGAAACAUGAGGAUCACCCAUGUAAUUUUAUGGAUGUAAAUAGAAGGCUCAUUUU | 0.0294 µM | 0.0382 µM |  |  |
| UGAGCCUCGUGAGGAUAUACAUGAGGAUCACCCAUGUAAAUGAAAGAUAGCUCGAAACGAGCAAAGUAGAAGGCACGAGGCUCA | 0.0272 µM | 0.0171 µM |  |  |
| GUUGCUUUCCGAGGAUAUUCAGGGCGUGGCUAUACAUGAGGAUCACCCAUGUGGCGGAAGCCUAGGGAGAAGGCGGGCUGCUUC |  |  | 0.0184 µM | 0.0163 µM |
| UGGACCGAGCUAUCGGUUGACUGGGAGGAUAUGACAUGAGGAUCACCCAUGUGGGAUCUAAAUUGUCAGAAGGCUCGAUCUGGG | 0.257 µM | 0.258 µM |  |  |
| CAUCAUCAAGUGAGGAUAUCGUCAAAUCAAUCAAACGAGAAGGCACAUGAGGAUCACCCAUGUCGACUCAUCAA | 0.0249 µM | 0.0183 µM |  |  |
| AUGUUACAUGAGGAUCACCCAUGUGAGGAUAUGUGUACCGGUAAAAAAGUGUUUGGCCACAGAAGGCAUUUGGA | 0.0269 µM | 0.0287 µM |  |  |
| UGAUAGGACAGAGGAUAUACAGAUAGGAUCUACUAUCCUCCUUAAAUAACAUGAGGAUCACCCAUGUAGAAGGCUGUCCUAUCU | 0.182 µM | 0.0265 µM |  |  |

| Sequence | apparent Kd [1] | apparent Kd [2] | apparent Kd [3] | apparent Kd [4] |
| --- | --- | --- | --- | --- |
| GACAUACAUGAGGAUCACCCAUGUUCAGGCGAACAAGGAUAUGUGUGGAAACCAUACUAUACAGAAGGUGUCUGUC |  |  | 0.0631 µM | 0.0388 µM |
| GGCUACGUUUCGUAGCAGCUAGGUGAGGAUAUUCAAUUUUUCACAUGAGGAUCACCCAUGUAUGUGAAGAAGGCGCCUAGAAAU |  |  | 0.0118 µM | 0.00504 µM |
| CUCGGACAUGAGGAUCACCCAUGUGAGGAUAUGAUGCGAUCGUCGAAAGACGAUAGCAUCAGAAGGUACAAAUG | 0.0429 µM | 0.052 µM |  |  |
| CCGGAAAUGAAGGAUAUAGGUGUCGAUAGACACCUAGAAGGUCAUACAUGAGGAUCACCCAUGUGUCCUACCGG | 0.0306 µM | 0.0161 µM |  |  |
| UGCCGUAGAGGAUAUACAUAGAAAUAGAUUCAUGUAAAACUACAUGAGGAUCACCCAUGUAGAAGGCUAUGGCU | 0.137 µM | 0.0216 µM |  |  |
| GGGUACAUCGGAGGAUAUCAUGUAAAUACAUGAGGAUCACCCAUGUCGAAGGAGACAUCGGAGAUUGAGAAGGCCGAUGUACCG |  |  | 0.0877 µM | 0.579 µM |
| GCCUAACAUGAGGAUCACCCAUGUAGUGGGUUGUUAGGAUAUGGGCGGCGUAACGCUGCACCAGAAGGAAUAGAAG |  |  | 0.865 µM | 0.504 µM |
| CGCUGGUGACAGCAUCCAUCAAAACAUGAGGAUCACCCAUGUAGAAGGCUGUACGGUUACCGUACAGAGGAUAUACAAUGAUGG | 0.00975 µM | 0.00756 µM |  |  |
| UUGGACGUCGUAGGAUAUGUAGGAUAUUCCUACAUGAGGAUCACCCAUGUUGACAUGGAAGAAGGACAGAUGGACGAUGUCCAU |  |  | 0.298 µM | 0.00698 µM |
| GGAGGACAUGAGGAUCACCCAUGUGGAUGGGCGCUAGGAUAUGCGAGAGGAUGGAGAGAAGCAGAAGGAGUGGGUU |  |  | 0.15 µM | 0.107 µM |
| AGGUUGGGAGGAUAUCCAAUAUAUGACAUGAGGAUCACCCAUGUUUCCACUCGUACCUCCGGAGAAGGCCCUUCCA | 0.023 µM | 0.0217 µM |  |  |
| UGGUACUAUGGAGGAUAUGGGAAGAUACAUGAGGAUCACCCAUGUUUAAGAAUGCCGAGAGGCAACUAGAAGGCCCUAGUACCU |  |  | 0.349 µM | 0.0327 µM |
| GGAUCGAGUGUGAGGAUAUACCACUGGAUACAGUGGUAGAAGGCACAUGAGGAUCACCCAUGUCCCUACGAUCC | 0.204 µM | 0.0329 µM |  |  |
| UUAUUAUAUGUAGGAUAUGCAUAUUGUUAUUAUGCAGAAGGACAUGAGGAUCACCCAUGUAUAUUAUUAUUAUAUAUUAUAUAU | 0.0488 µM | 0.0294 µM |  |  |
| CUUUCGUGAGGAUAUGAAACUUCGAUCGUGAGAUCGAGGCUACAGAAGGCACAUGAGGAUCACCCAUGUUCCUC | 0.42 µM | 0.0346 µM |  |  |
| UGCCUGAGUCGAGGAUAUUAUGGAUCAAUUAAUACAUGAGGAUCACCCAUGUAAUUAAUUUAACAUGAGAAGGUGACUCAGGCU |  |  | 0.0122 µM | 0.0102 µM |
| UAAUAGGGAGGAUAUCCAAUAUAUGACAUGAGGAUCACCCAUGUUUCCACUCGUACCUCCGGAGAAGGCCCAUAAU | 0.0187 µM | 0.021 µM |  |  |
| AUUAUGUAAGGAUAUCUUACAUGUGACUUCGGUCACUGUUAAGAGAAGGUACAUGAGGAUCACCCAUGUAUAAC | 0.0224 µM | 0.0196 µM |  |  |
| AAAAAACAUGAGGAUCACCCAUGUCAGGAUAUCUGUAUUCAAUCCUCGGAUUGAAUACAGAGAAGGGACAAAAA | 0.0546 µM | 0.0378 µM |  |  |
| CGUUUAUUUAUGGGAUUAUAUUAUGAGGAUAUCAAUAUUUAUUACAUGAGGAUCACCCAUGUUAAUGAGAAGGCAUAAUUAACG |  |  | 0.00953 µM | 0.0063 µM |
| AUCAGCUCGUCAGGAUAUACGUCACUGCGUCAGCAGUGUGGUAAGAUCACAUGAGGAUCACCCAUGUAGAAGGUACGAGCUGAU | 0.0138 µM | 0.0086 µM |  |  |
